ChEMBL document CHEMBL4052630, “Design, synthesis and evaluation of scutellarein-O-acetamidoalkylbenzylamines as potential multifunctional agents for the treatment of Alzheimer's disease” (Eur J Med Chem, 2017)

Experiments:
Acetylcholinesterase [1] = biological target: T1, Acetylcholinesterase (Rattus norvegicus, UniProt P37136); assay: Inhibition of rat cortex homogenate AChE using acetylthiocholine iodide as substrate after 15 mins in presence of BuChE inhibitor iso-OMPA by Ellman's method
T1 sequence (P37136 whole entry): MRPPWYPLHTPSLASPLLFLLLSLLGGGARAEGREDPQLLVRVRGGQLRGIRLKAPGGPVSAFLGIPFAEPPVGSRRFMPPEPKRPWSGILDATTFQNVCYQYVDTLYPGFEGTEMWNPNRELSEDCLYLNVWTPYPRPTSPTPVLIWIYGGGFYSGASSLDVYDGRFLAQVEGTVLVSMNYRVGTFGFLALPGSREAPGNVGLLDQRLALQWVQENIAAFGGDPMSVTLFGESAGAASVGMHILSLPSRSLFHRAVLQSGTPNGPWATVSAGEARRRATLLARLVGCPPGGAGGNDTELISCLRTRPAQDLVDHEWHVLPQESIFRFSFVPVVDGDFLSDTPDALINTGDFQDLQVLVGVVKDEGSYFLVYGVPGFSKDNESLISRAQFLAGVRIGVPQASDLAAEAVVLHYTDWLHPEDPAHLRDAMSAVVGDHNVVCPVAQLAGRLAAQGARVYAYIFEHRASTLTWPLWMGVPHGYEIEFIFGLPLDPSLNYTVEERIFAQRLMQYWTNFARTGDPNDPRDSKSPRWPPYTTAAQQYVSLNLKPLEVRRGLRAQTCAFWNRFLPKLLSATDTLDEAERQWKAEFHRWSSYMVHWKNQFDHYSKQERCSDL

[2] = Inhibition of rat serum BuChE using butyrylthiocholine iodide as substrate after 15 mins by Ellman's method; format: ADME
Acetylcholinesterase [3] = biological target: Acetylcholinesterase (Electrophorus electricus, UniProt O42275); assay: Inhibition of electric eel AChE using acetylthiocholine iodide as substrate after 15 mins by Ellman's method
Acetylcholinesterase (Electrophorus electricus, UniProt O42275), sequence (O42275 whole entry): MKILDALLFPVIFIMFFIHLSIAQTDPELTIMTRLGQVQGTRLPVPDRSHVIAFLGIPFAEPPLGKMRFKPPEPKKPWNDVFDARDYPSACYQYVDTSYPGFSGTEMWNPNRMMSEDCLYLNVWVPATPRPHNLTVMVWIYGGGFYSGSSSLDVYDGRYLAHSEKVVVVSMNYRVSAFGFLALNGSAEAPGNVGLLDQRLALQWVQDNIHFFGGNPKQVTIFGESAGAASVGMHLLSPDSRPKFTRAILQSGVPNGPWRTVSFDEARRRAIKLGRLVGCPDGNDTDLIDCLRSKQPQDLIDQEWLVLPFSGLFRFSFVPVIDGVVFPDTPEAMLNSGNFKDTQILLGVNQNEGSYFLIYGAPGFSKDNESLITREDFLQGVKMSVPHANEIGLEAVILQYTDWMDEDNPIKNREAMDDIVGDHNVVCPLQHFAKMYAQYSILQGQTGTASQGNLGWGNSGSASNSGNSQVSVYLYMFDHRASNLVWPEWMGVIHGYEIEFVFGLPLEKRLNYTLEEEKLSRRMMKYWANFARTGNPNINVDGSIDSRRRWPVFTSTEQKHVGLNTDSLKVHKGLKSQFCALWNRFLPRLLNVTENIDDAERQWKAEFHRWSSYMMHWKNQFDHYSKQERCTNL

Rattus norvegicus = organism: Rattus norvegicus; assay: Selectivity index, ratio of IC50 for rat serum BuChE to IC50 for rat cortex homogenate AChE
Procedure, shortened: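 Modified Ellman assay. AChE from 5% rat cortex homogenate, pre-incubated 5 min with iso-OMPA (4.0 mmol/L). BuChE from 25% rat serum. Enzyme incubated with compound (<1% DMSO) and acetyl- or butyrylthiocholine iodide (1 mmol/L) in phosphate buffer pH 7.4 for 15 min at 37 °C. DTNB added, read at 405 nm. IC50 from 3 independent experiments. Index = BuChE IC50/AChE IC50.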

[4] = Antioxidant activity assessed as trolox equivalents of AAPH radical scavenging activity at 1 to 10 uM preincubated for 15 mins followed by AAPH addition measured every 60 sec for 90 mins by ORAC-FL assay; format: functional
Procedure, shortened: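 ORAC-FL in 75 mM phosphate buffer pH 7.4. Compound at 1–10 µM with fluorescein (150 nM final), pre-incubated 15 min at 37 °C, then AAPH added (12 mM final). Fluorescence read every minute for 90 min, ex 485/em 535 nm. Curves normalised to the FL+AAPH blank. Trolox standard 1–8 µM. Duplicates, ≥3 independent assays. Results given as µM Trolox equivalent per µM compound.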

Acetylcholinesterase [5] = biological target: Acetylcholinesterase (Homo sapiens, UniProt P22303); assay: Inhibition of human erythrocyte AChE using acetylthiocholine iodide as substrate after 15 mins by Ellman's method
Acetylcholinesterase (Homo sapiens, UniProt P22303), sequence (P22303 whole entry): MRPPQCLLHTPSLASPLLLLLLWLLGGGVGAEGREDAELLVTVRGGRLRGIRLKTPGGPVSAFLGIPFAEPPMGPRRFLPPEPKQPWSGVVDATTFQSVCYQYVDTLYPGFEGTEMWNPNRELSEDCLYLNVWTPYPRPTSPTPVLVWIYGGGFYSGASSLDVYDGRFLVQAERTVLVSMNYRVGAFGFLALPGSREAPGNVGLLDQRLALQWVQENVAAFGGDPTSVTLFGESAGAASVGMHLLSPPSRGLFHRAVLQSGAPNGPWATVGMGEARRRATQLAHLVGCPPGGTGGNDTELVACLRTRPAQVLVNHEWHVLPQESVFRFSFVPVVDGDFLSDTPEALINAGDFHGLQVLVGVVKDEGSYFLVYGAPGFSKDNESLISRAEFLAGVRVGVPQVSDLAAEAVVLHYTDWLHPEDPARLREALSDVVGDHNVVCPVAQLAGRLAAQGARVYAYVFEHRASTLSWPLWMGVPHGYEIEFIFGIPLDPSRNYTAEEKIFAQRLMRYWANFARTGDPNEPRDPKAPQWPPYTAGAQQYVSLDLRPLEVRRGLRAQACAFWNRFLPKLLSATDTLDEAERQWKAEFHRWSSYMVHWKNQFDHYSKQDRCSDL

[6] = biological target: Amyloid-beta precursor protein (Homo sapiens) (UniProt P05067); assay: Inhibition of amyloid beta (1 to 42) (unknown origin) self aggregation at 25 uM after 24 hrs by ThT-based fluorometric method relative to control
Amyloid-beta precursor protein (Homo sapiens), sequence (P05067 whole entry): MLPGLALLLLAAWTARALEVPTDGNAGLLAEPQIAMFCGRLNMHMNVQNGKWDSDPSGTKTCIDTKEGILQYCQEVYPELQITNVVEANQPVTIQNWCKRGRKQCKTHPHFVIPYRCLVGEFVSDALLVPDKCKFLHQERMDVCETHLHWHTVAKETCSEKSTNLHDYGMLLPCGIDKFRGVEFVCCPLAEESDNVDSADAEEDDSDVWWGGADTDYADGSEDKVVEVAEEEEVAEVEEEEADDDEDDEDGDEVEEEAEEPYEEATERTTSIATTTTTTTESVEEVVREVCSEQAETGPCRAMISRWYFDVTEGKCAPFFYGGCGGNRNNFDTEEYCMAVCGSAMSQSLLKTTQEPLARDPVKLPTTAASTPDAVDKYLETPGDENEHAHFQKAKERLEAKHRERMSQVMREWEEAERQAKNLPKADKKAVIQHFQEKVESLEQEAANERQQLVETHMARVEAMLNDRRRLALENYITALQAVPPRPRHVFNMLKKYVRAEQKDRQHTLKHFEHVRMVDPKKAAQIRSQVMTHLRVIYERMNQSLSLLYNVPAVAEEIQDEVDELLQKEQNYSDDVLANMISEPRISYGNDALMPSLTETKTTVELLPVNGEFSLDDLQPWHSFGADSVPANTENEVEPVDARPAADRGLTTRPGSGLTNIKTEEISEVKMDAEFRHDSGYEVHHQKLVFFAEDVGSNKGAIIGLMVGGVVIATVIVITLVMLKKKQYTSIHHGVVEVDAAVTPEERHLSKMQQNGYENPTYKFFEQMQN
Procedure, shortened: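 Aβ1-42 (25 µM final) incubated at 37 °C for 24 h ± compound in 50 mM phosphate buffer pH 7.4, with DMSO stocks diluted in buffer. Then 5 µM thioflavin T in 50 mM glycine-NaOH pH 8.5 was added and read at ex 446/em 490 nm. Run in triplicate. % inhibition = (1−IFi/IFc)×100 after background subtraction.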

SH-SY5Y = assay: Cytotoxicity against human SH-SY5Y cells assessed as reduction in cell viability up to 10 uM after 24 hrs by MTT assay; format: cell-based
Procedure, shortened: (§1)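 SH-SY5Y cells grown in DMEM with 10% FBS at 37 °C, 5% CO2, seeded 4 × 10^4 cells/well and incubated 24 h. Compounds given at 1, 10 and 100 µM (1% DMSO final) for 24 h. MTT (5 mg/ml) added for 4 h, cells lysed overnight in DMF/SDS, absorbance read at 590 nm against control. Three independent experiments.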

[7] = Cytotoxicity against human SH-SY5Y cells assessed as cell viability at 100 uM after 24 hrs by MTT assay relative to control; format: cell-based; details: read-out: Activity; procedure, shortened: as §1
PC-12 [8] = assay: Neuroprotective activity against H2O2-induced cell injury in rat PC12 cells assessed as cell viability at 10 uM preincubated for 24 hrs followed by incubation with H2O2 for 2 hrs measured after 24 hrs by MTT assay (reference value: 43.9%); format: functional; details: read-out: Activity
Procedure, shortened: (§2)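 PC12 cells in phenol-red-free DMEM with 10% FCS, plated at 10^5 cells/well. Cells preincubated 24 h with compound (1.0 or 10.0 µM; dissolved in 2% DMSO, diluted in PBS), then exposed to H2O2 100 µM for 2 h. Medium replaced; viability assessed 24 h later by MTT (4 h, 37 °C), lysis in DMF/SDS, A590.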

PC-12 [9] = assay: Neuroprotective activity against H2O2 induced cell injury in rat PC12 cells assessed as cell viability at 1 uM preincubated for 24 hrs followed by incubation with H2O2 for 2 hrs measured after 24 hrs by MTT assay (reference value: 43.9%); format: functional; details: read-out: Activity; procedure, shortened: as §2
PC-12 [10] = assay: Neuroprotective activity against H2O2 induced cell injury in rat PC12 cells assessed as increase in cell viability preincubated for 24 hrs followed by incubation with H2O2 for 2 hrs measured after 24 hrs by MTT assay; format: functional, cell-based; procedure, shortened: as §2
[11] = Solubility of the compound in DMEM in presence of 10% FBS; format: physicochemical
[12] = Solubility of the compound in water; format: physicochemical; details: buffer

In the case of `CCN(CCCCNC(=O)COc1ccc(-c2cc(=O)c3c(OC)c(OC)c(OC)cc3o2)cc1)Cc1ccccc1OC`, the IC50 (Acetylcholinesterase [1]) is reported as 0.074 µM, the IC50 [2] is reported as > 500 µM and the IC50 (Acetylcholinesterase [3]) is reported as 9.77 µM. The Ratio IC50 (Rattus norvegicus) was > 6760, the Activity [4] was 0.38 equiv and the IC50 (Acetylcholinesterase [5]) was 0.063 µM. The inhibition [6] was 44.7%, the Activity (SH-SY5Y) was “Non-Toxic” and the viability at 24 h, 100 µM [7] was 79.4%. The viability at 10 µM (PC-12 [8]) was 63.3%, the viability at 1 µM (PC-12 [9]) was 60.1% and the Activity (PC-12 [10]) was “Dose-dependent effect”. The solubility [11] was “Insoluble” and the solubility [12] was “Insoluble”.
